A selection: hits, their analogues and other compounds. The true share with any hit is near 2.3%.
ADAM10 inh: inhibits human ADAM10. recombinant ADAM10, EDANS/DABCYL FRET peptide cleavage, 3 h. O14672. inhibition, % at 7 µM. hit rate 0.62% among 370,000;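 active = inhibition above a per-campaign cutoff equal to the mean of compounds falling between control-based bounds plus 3 SD, cut at about 20% in these data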;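 note: 0% = DMSO wells while the 100% control is not disclosed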
PLCg1 inh: blocks human PLC-gamma1 enzyme activity; purified PLC-gamma1, fluorogenic substrate, fluorescence; inhibition, % at 12.2 µM; hit rate 0.84% among 370,000; AID 720700; in the data active = inhibition above about 9.5%
ADAM17 inh: ADAM17 inhibition, QFRET primary screen; P78536; recombinant ADAM17, EDANS/DABCYL FRET peptide cleavage; inhibition, % at 6.95 µM; hit rate 0.83% among 370,000; AID 720648;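 active = inhibition above the mean of compounds lying between control limits plus 3 SD, set per campaign, cut at about 8.5% in these data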;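 note: 0% = DMSO-only wells as the low control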
Target sequence (P78536 215-824 limits assumed): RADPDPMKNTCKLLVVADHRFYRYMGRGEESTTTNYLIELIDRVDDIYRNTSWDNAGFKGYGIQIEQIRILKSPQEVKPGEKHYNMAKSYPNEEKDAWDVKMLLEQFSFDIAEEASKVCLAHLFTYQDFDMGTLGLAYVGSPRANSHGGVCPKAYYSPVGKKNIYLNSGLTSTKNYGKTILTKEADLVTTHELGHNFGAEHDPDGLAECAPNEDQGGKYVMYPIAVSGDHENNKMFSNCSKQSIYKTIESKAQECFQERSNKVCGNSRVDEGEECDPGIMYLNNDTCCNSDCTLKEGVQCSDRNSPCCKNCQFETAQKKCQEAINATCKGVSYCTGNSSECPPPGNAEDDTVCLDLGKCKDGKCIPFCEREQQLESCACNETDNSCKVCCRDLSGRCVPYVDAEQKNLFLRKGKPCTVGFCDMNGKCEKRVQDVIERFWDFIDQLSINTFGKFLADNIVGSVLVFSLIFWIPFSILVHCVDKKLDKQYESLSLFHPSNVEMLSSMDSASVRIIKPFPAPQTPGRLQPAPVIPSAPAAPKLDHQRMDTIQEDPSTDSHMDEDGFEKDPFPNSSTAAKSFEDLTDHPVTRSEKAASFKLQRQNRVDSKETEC
Tb MetRS inh: blocks T. brucei methionyl-tRNA synthetase activity; purified T. brucei MetRS, ATP depletion, Kinase-Glo luminescence; AID 624268; hit rate 0.4% among 360,000; inhibition, % at 11.9 µM;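 active = inhibition above a per-plate cutoff of the control wells' mean inhibition plus 3 SD, cut at about 5.5% in these data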;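 note: 0% = DMSO wells median and 100% = median of wells with control inhibitor compound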
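assay system = parasite MetRS enzyme | timing = 15 min preincubation, 2 h reaction, all 25 °C | evaluation = percent inhibition relative to median high and low control wells | medium = HEPES buffer containing pyrophosphatase, BSA, spermine, DTT | compound = single dose, 11.9 µM final nominal, 0.9% final DMSO | detection = Kinase-Glo luminescence, ATP depletion format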
PLC-beta3 inh: inhibitors of human phospholipase C beta3; Purified PLC-beta3, fluorogenic substrate, fluorescence; inhibition, % at 12.2 µM; hit rate 0.18% among 370,000; AID 720704;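 note: 0% = median of compound wells on plate and 100% = full blocker control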
PLCgamma1 ctr: counter-screen for PLC-beta3 inhibitors: inhibitors of human PLC-gamma1. inhibition, % at 12.3 µM. purified PLC-gamma1, fluorogenic substrate, fluorescence. shares compounds with PLCg1 inh. hit rate 3.1% among 3,300; in the data active = inhibition above about 9.5%
PLCb3 confirm: confirmation of human PLC-beta3 inhibitors | shares compounds with PLCg1 inh | purified PLC-beta3, fluorogenic substrate fluorescence | inhibition, % at 12.3 µM | hit rate 1% among 3,300 | AID 743261
The depositor's hits bear a star. Cut-off read from the data, not from the text of the source, unless noted: active = inhibition above about 11%; inactive = the rest.

`Cc1cnn(C(=S)NCCc2ccccc2)c1` gave ADAM10 inh -9, PLCg1 inh 0, ADAM17 inh 0, Tb MetRS inh 1 and PLC-beta3 inh -1.
`CCCCOc1cccc(C(=O)Nc2ccc(NC(=O)c3cccs3)cc2)c1` gave ADAM10 inh 2, PLCg1 inh 9.6*, ADAM17 inh 1, Tb MetRS inh -1, PLC-beta3 inh 6, PLCgamma1 ctr -119 and PLCb3 confirm -118.
Screening CCC(=O)Nc1cccc2ccccc12 returned ADAM10 inh -4, PLCg1 inh 11*, ADAM17 inh -6, Tb MetRS inh 0, PLC-beta3 inh -3, PLCgamma1 ctr 6 and PLCb3 confirm 3.
CCN1CCCC1CNCc1cc(OC)c(OC)c(OC)c1 (stereo unspecified) was read as ADAM10 inh -5, PLCg1 inh 1, ADAM17 inh -3, Tb MetRS inh -5 and PLC-beta3 inh 2.
`COC(=O)c1cccc(OC[C@@H](O)CN2CCC(C(O)(c3ccccc3)c3ccccc3)CC2)c1` gave ADAM10 inh 2, PLCg1 inh 11*, ADAM17 inh 7, PLC-beta3 inh 9, PLCgamma1 ctr 7 and PLCb3 confirm -4.
Screening N#CCC(C(=O)c1cccnc1)c1ccccc1 (stereo unspecified) returned ADAM10 inh 7, PLCg1 inh 1, ADAM17 inh 5, Tb MetRS inh 0, PLC-beta3 inh 11*, PLCgamma1 ctr 0 and PLCb3 confirm -6.
Screening CCC(CC)N1CCN(S(=O)(=O)c2ccc(OC)cc2)CC1 returned ADAM10 inh 4, PLCg1 inh 1, ADAM17 inh -1, Tb MetRS inh -2 and PLC-beta3 inh 0.
Screening Cc1ccccc1C(=O)NC1CCN(Cc2nnnn2C2CCCC2)CC1 returned ADAM10 inh 0, PLCg1 inh 14*, ADAM17 inh -2, Tb MetRS inh -1, PLC-beta3 inh 3, PLCgamma1 ctr 12* and PLCb3 confirm 5.
Cc1nnc2sc(SCC(=O)N3CCCCC3)nn2c1=O was read as ADAM10 inh 6, PLCg1 inh 12*, ADAM17 inh -3, Tb MetRS inh 1, PLC-beta3 inh -3, PLCgamma1 ctr -7 and PLCb3 confirm -1.
For O=C(O)c1ccccc1N1C(=O)C2C3c4ccccc4C(Br)(c4ccccc43)C2C1=O (stereo unspecified) the results were ADAM10 inh 1, PLCg1 inh 18*, ADAM17 inh -1, Tb MetRS inh 0, PLC-beta3 inh -4, PLCgamma1 ctr 0 and PLCb3 confirm 2.
O=S1(=O)c2ccc(N3CCSCC3)cc2Oc2ccccc2CN1Cc1cn(Cc2ccc(Cl)cc2)nn1 was read as ADAM10 inh 5, PLCg1 inh -1, ADAM17 inh 3 and PLC-beta3 inh -6.
For COc1cccc(-c2noc(C3CCCN(S(=O)(=O)c4cccc(Cl)c4C)C3)n2)c1 (stereo unspecified) the results were ADAM10 inh 4, PLCg1 inh 12*, ADAM17 inh 1, Tb MetRS inh 0, PLC-beta3 inh 1, PLCgamma1 ctr -2 and PLCb3 confirm 1.
Screening COc1ccc(OC)c(NC(=O)NCCc2c[nH]c3ccccc23)c1 returned ADAM10 inh -2, PLCg1 inh 12*, ADAM17 inh -2, Tb MetRS inh 0, PLC-beta3 inh -1, PLCgamma1 ctr -6 and PLCb3 confirm -4.
Screening CCCC(=O)Nc1nnc(SCC(=O)NC2CC2)s1 returned ADAM10 inh -10, PLCg1 inh -3, ADAM17 inh 0, Tb MetRS inh -1 and PLC-beta3 inh -7.
For C/C(=N/NC(=O)c1ccc(C)s1)c1cccc(NC(=O)COc2ccc(Cl)cc2Cl)c1 the results were ADAM10 inh -5, PLCg1 inh 4, ADAM17 inh -4, Tb MetRS inh 0 and PLC-beta3 inh -2.
`COC(=O)C1=C(C)N(Cc2ccccc2)C(=NCc2cccc(C(F)(F)F)c2)N[C@H]1c1cccc(F)c1` gave ADAM10 inh 2, PLCg1 inh 13*, ADAM17 inh 0, Tb MetRS inh 0, PLC-beta3 inh 3, PLCgamma1 ctr -7 and PLCb3 confirm -9.
For COC(=O)c1cccc(OCCCN2CCC(C(O)(c3ccccc3)c3ccccc3)CC2)c1 the results were ADAM10 inh -2, PLCg1 inh 9.7*, ADAM17 inh -1, Tb MetRS inh -1, PLC-beta3 inh 5, PLCgamma1 ctr -2 and PLCb3 confirm -5.
Screening CCOc1cc(/C=N/O)ccc1OS(=O)(=O)c1ccc(C)cc1 returned ADAM10 inh 1, PLCg1 inh 0, ADAM17 inh 8, Tb MetRS inh -1 and PLC-beta3 inh 1.
Screening CCC(=O)N1CCc2cc(Br)c(S(=O)(=O)NC3CCN(Cc4ccccc4)CC3)cc21 returned ADAM10 inh 3, PLCg1 inh 0, ADAM17 inh 2 and PLC-beta3 inh 2.
For Cc1cc(C)c2nc(NNC(=O)c3ccc(S(=O)(=O)N4CCc5ccccc5C4)cc3)sc2c1 the results were ADAM10 inh 14, PLCg1 inh -73, ADAM17 inh 7, Tb MetRS inh 0 and PLC-beta3 inh -95.
For CCCOc1ccc(C(=O)Nc2ccc(NC(=O)c3cccs3)cc2)cc1 the results were ADAM10 inh -3, PLCg1 inh 2, ADAM17 inh -2, Tb MetRS inh 0 and PLC-beta3 inh 0.
For COc1cc(C(C(=O)NC2CCCCC2)N(Cc2cccs2)C(=O)Cc2c[nH]c3ccccc23)cc(OC)c1OC (stereo unspecified) the results were ADAM10 inh -5, PLCg1 inh -2, ADAM17 inh 3, Tb MetRS inh 0 and PLC-beta3 inh 2.
Screening Cc1cc(Br)cn2c(Cc3ccccc3)c(-c3ccccc3)nc12 returned ADAM10 inh -1, PLCg1 inh -5, ADAM17 inh 7, Tb MetRS inh -1 and PLC-beta3 inh -9.
For COC(=O)C(Cc1ccc(O)cc1)NC(=O)C(C)NC(=O)c1ccc(C(C)(C)C)cc1 (stereo unspecified) the results were ADAM10 inh 7, PLCg1 inh 9.7*, ADAM17 inh 5, Tb MetRS inh 0, PLC-beta3 inh 2, PLCgamma1 ctr 6 and PLCb3 confirm -14.
Brc1ccc2ncc(Br)cc2c1 was read as ADAM10 inh 1, PLCg1 inh 1, ADAM17 inh -2, Tb MetRS inh 1 and PLC-beta3 inh 6.

Assay outcomes deposited in PubChem BioAssay by The Scripps Research Institute Molecular Screening Center.
